Series [1] has as its system Bifunctional dihydrofolate reductase-thymidylate synthase (Plasmodium falciparum K1), P13922 [UNDEFINED MUTATION]. Nature of the series: Ratio of Inhibition of the S108N mutant of dihydrofolate reductase (DHFR) to inhibition of wild type dihydrofolate reductase.
The target of series [2] is Bifunctional dihydrofolate reductase-thymidylate synthase (Plasmodium falciparum K1, UniProt P13922). Nature of the series: Inhibition of the C59R+S108N mutant of dihydrofolate reductase (DHFR). The method, boiled down: (§1)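 Assay at 25 °C: 50 mM TES pH 7.0, 75 mM β-mercaptoethanol, 1 mg/mL BSA, 100 µM H2folate and 100 µM NADPH. NADPH oxidation followed at 340 nm. Ki derived from IC50 as Ki(1+[S]/Km), assuming competitive inhibition.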
Sequence of Bifunctional dihydrofolate reductase-thymidylate synthase (Plasmodium falciparum K1, UniProt P13922) (P13922 whole entry): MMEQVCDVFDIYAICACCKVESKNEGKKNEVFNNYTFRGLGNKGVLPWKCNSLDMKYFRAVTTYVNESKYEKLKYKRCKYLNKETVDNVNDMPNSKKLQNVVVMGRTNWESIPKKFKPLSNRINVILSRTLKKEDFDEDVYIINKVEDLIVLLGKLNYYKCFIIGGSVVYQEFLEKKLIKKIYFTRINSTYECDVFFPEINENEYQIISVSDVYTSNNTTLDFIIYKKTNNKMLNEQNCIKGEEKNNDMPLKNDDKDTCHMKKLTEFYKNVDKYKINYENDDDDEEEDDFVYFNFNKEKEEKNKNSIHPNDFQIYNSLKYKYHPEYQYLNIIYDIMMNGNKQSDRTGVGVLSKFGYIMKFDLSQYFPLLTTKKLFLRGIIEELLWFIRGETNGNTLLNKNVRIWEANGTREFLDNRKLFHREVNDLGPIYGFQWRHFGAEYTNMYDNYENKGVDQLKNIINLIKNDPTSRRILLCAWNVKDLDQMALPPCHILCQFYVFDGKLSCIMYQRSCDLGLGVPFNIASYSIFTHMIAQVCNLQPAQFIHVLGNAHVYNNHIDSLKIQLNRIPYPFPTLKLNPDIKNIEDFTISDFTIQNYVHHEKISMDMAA

Series [3] concerns Bifunctional dihydrofolate reductase-thymidylate synthase (Plasmodium falciparum K1), P13922 [UNDEFINED MUTATION]. Nature of the series: Ratio of Inhibition of the C59R+S108N mutant of dihydrofolate reductase (DHFR) to inhibition of wild type dihydrofolate reductase.
Sequence of Bifunctional dihydrofolate reductase-thymidylate synthase (Plasmodium falciparum K1), P13922 [UNDEFINED MUTATION] (P13922 whole entry, looked up, stated change not applied): as the sequence (P13922 whole entry) above
Series [4] is described as follows: Safety ratio is cytotoxicity to vero cells/IC50 k1. The format is toxicity, cell-based. The settings on record: monkey, read-out: Safety ratio. In short, it runs like this: (§2)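 Ratio of the cytotoxicity IC50 (vero, KB or BC cells, Skehan protocol) to the antiplasmodial IC50 against K1CB1 (C59R+S108N DHFR). […] Label was added at 24 h and cultures ran a further 18-24 h. Final DMSO was 0.1%.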

The test system of series [5] is Vero. Nature of the series: (§3) Cytotoxicity by the selective inhibition against African green monkey kidney […] (vero cells). The settings on record: Chlorocebus sabaeus. The format is functional, cell-based.
Series [6] is described as follows: Safety ratio is cytotoxicity to vero cells/IC50 K1. The class given is toxicity, cell-based. To be noted: monkey. The method, boiled down: as §2
The test system of series [7] is Plasmodium falciparum. Nature of the series: Safety ratio as cytotoxicity in vero cells relative to IC50 TM4. The class given is functional.
Series [8] has as its system Plasmodium falciparum. Nature of the series: In vitro antiplasmodial activity (IC50) against Plasmodium falciparum wtTM4/8.2. The class given is functional, organism-based.
Series [9] has as its system Plasmodium falciparum. Nature of the series: IC50 ratio against Plasmodium falciparum K1CB1/TM4. The format is functional.
Series [10] addresses Bifunctional dihydrofolate reductase-thymidylate synthase (Plasmodium falciparum K1) (UniProt P13922). Nature of the series: Inhibition of the C59R+S108N mutant of dihydrofolate reductase (DHFR)relative to Tmp. In short, it runs like this: (§4)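 Assayed at 25 °C in 50 mM TES pH 7.0, 75 mM β-mercaptoethanol, 1 mg/mL BSA, with 100 µM H2folate and 100 µM NADPH. A340 was followed. Ki was derived from IC50 = Ki(1+[S]/Km), assuming competitive inhibition.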

Series [11] concerns the target Bifunctional dihydrofolate reductase-thymidylate synthase (Plasmodium falciparum K1, UniProt P13922, S108N). Nature of the series: Inhibition of the S108N mutant of dihydrofolate reductase (DHFR). The method, boiled down: as §1
For series [12], the target named is Bifunctional dihydrofolate reductase-thymidylate synthase (Plasmodium falciparum K1) (UniProt P13922). Nature of the series: Inhibition of S108N mutant dihydrofolate reductase (DHFR)relative to Tmp. In short, it runs like this:
as §4

The target is the same in series [13]. Nature of the series: Inhibition of the wild-type dihydrofolate reductase (DHFR) relative to Tmp. The method, boiled down:
as §4

In series [14] the test system is BC. Nature of the series: Cytotoxicity against human breast cancer cells. The class given is functional, cell-based.
In series [15] the test system is KB. Nature of the series: Cytotoxicity against human epidermoid carcinoma KB cell. The class given is functional, cell-based.
Series [16] has as its system Plasmodium falciparum. Nature of the series: Relative antiplasmodial activity (IC50) compared to Tmp against Plasmodium falciparum K1CB1 DHFR double-mutant (C59R/S108N). The class given is functional.
Series [17] relates to Plasmodium falciparum. Nature of the series: In vitro relative antiplasmodial activity (IC50) compared to Tmp against Plasmodium falciparum TM4/8.2 wild-type. The class given is functional.
The target in series [18] is T1, Dihydrofolate reductase (Homo sapiens, UniProt P00374).
T1 sequence (P00374 whole entry): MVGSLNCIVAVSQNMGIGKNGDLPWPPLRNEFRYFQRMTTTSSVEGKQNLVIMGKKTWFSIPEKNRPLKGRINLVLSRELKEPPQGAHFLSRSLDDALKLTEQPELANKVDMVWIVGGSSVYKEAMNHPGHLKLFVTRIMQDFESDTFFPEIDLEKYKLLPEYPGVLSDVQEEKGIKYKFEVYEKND
Nature of the series: Cytotoxicity by selective inhibition against human dihydrofolate reductase (DHFR).

Series [19] in a line: Safety ratio is cytotoxicity to KB cells/IC50 TM4. The class given is toxicity, cell-based. The settings on record: human, KB cells (epidermoid carcinoma); read-out: Safety ratio. In short, it runs like this: (§5)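 Ratio of the cytotoxicity IC50 (KB or BC cells, Skehan protocol) to the antiplasmodial IC50 against TM4/8.2 (wild-type DHFR). […] Label was added after 24 h and cultures ran a further 18-24 h.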

Series [20] deals with Vero. The series is described as §3. The settings on record: Chlorocebus sabaeus.
For series [21], the target named is Bifunctional dihydrofolate reductase-thymidylate synthase (Plasmodium falciparum K1) (UniProt P13922). Nature of the series: Inhibition of Plasmodium falciparum wild-type dihydrofolate reductase (DHFR) relative to Pyrimethamine.
Sequence of Bifunctional dihydrofolate reductase-thymidylate synthase (Plasmodium falciparum K1) (P13922 whole entry, looked up): as the sequence (P13922 whole entry) above
Series [22] can be described thus: Safety ratio is cytotoxicity to BC cells/IC50 TM4. The class given is toxicity, cell-based. The settings on record: human, BC cells (breast cancer); read-out: Safety ratio. The method, boiled down:
as §5

Series [23] can be described thus: Safety ratio is cytotoxicity to KB cells/IC50 K1. The class given is toxicity, cell-based. To be noted: human, KB cells (epidermoid carcinoma); read-out: Safety ratio. In short, it runs like this: as §2
Series [24] can be described thus: Safety ratio is cytotoxicity to vero cells/IC50 K1. To be noted: monkey, read-out: Safety ratio. The class given is toxicity, cell-based. In short, it runs like this:
as §2

Series [25] in a line: Safety ratio is cytotoxicity to BC cells/IC50 K1. The format is toxicity, cell-based. To be noted: human, BC cells (breast cancer); read-out: Safety ratio. In short, it runs like this: as §2

“And” between values parts separate entries of the source, which are not always exact repeats. Identical values can stand only once. Bounds are passed on as bounds.

Sequence of Bifunctional dihydrofolate reductase-thymidylate synthase (Plasmodium falciparum K1, UniProt P13922, S108N) (P13922 whole entry, looked up, stated change not applied): as the sequence (P13922 whole entry) above

For `Nc1ncc(Cc2ccc(OCCCOc3cc(Cl)c(Cl)cc3Cl)cc2)c(N)n1`, the Ratio in series [1] was determined as 26.1; in series [3] it was 43.4; in series [9], 1.2. The Ki in series [2] was determined as 39.1 nM; in series [11], 23.5 nM. The selectivity ratio in [4] and in series [6] was 13 throughout. Moreover, the IC50 in series [5] was 45000 nM; in [8] it was 3000 nM; in series [14], > 50000 nM; in series [15], > 50000 nM. Moreover, the Safety ratio in series [7] was 15 and >17. For the same compound, the Relative activity in series [10] came to 0.2; in series [12] it was 0.2; in [13], 0.09.

In the case of `COc1cc(Cc2cnc(N)nc2N)ccc1OCc1cc(OC)c(OC)c(OC)c1`, the values for the inhibition constant Ki in [2] and in series [11] were 8.7 nM and 6.2 nM, respectively. Besides, in series [8], the IC50 was found to be 300 nM. Also, the Ratio in [9] is on record as 92.7. For the same compound, the Relative activity in series [16] is reported as 0.2; in series [17], 0.04.

`CCCCCCc1nc(N)nc(N)c1-c1ccccc1`: the Ratio in series [1] is 4; in series [3], 2.3; in [9], 21.7. Further, the Ki in series [18] turned out to be 15000 nM; in series [2], 0.7 nM; in series [11], 1.2 nM. The selectivity ratio in [19] was found to be 1880; in [22], 4470; in series [23], 87; in [24], 41; in [25], 206. In addition, the IC50 in series [20] worked out at 55000 nM; in series [8] it was 60 nM; in [14] it was 268000 nM; in series [15] it was 113000 nM. Also, the Relative activity in series [21] is 0.5. Also, the Safety ratio in series [7] is recorded as 857.

The values are drawn from ChEMBL document CHEMBL1135602 (J Med Chem, 2002).
